{"source": "ChEMBL document CHEMBL1155958", "about": "“Inhibition of oxidative metabolism of tocopherols with omega-N-heterocyclic derivatives of vitamin E” (Bioorg Med Chem, 2008)", "key": {"[1]": {"molecular_target": "T1, Cytochrome P450 4F2 (Homo sapiens, UniProt P78329)", "T1 sequence (P78329 whole entry)": "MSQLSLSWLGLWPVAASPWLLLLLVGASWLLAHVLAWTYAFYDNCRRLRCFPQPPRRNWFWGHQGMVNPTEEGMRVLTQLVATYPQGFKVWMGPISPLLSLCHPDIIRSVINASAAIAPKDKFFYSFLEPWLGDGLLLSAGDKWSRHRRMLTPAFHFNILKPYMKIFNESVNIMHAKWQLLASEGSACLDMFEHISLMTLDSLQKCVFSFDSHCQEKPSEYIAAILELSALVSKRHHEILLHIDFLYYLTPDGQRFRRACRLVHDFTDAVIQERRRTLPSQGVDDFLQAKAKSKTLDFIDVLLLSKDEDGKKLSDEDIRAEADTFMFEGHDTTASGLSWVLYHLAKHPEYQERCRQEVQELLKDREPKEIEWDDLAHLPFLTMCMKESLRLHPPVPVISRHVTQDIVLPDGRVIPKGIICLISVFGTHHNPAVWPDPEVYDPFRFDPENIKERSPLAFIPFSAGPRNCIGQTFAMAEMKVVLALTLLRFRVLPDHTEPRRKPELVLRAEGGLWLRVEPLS", "test": "Inhibition of CYP4F2-mediated gamma-tocopherol metabolism in human HepG2/C3A cells preincubated for 4 hrs and continued for 48 hrs", "assay_type": "cell-based", "settings": "for Activity: human, hepg2/c3a, 48 h", "outline": "(§1)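 Confluent HepG2/C3A monolayers pre-incubated 4 hr with inhibitor (ethanol stock) or ethanol vehicle. Medium then replaced with fresh medium containing γ-tocopherol, 25 µM final, plus inhibitor again. After 48 hr, medium analysed by GC-MS for 3'- and 5'-carboxychromanols, with d9-α-CEHC internal standard. Results given as percent inhibition, means and standard deviation.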"}, "[2]": {"molecular_target": "T2, Cytochrome P450 3A4 (Homo sapiens, UniProt P08684)", "T2 sequence (P08684 whole entry)": "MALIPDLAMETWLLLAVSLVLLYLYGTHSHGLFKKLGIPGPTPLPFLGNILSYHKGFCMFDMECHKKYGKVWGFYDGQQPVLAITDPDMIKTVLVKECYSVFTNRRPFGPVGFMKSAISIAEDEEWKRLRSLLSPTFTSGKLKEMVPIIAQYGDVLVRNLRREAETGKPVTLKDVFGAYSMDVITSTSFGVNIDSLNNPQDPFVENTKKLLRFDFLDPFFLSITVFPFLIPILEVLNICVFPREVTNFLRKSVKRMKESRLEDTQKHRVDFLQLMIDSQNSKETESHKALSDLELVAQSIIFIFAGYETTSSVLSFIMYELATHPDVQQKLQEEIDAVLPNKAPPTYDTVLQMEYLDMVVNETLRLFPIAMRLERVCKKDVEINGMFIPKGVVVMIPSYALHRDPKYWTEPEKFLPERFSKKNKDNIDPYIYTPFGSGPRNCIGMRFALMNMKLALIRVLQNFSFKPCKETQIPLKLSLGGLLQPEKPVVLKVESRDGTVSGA", "test": "Inhibition of human recombinant CYP3A4 expressed in insect cell microsome assessed as testosterone-6-hydroxylase activity at 4 uM after 60 mins", "assay_type": "ADME, microsomes", "settings": "recombinant enzyme, 1 h", "outline": "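Insect-cell microsomes expressing only recombinant human CYP3A4 (20 pmol P450) incubated 60 min with 200 µM testosterone, 1 mM NADPH and 0.25% BSA in […], pH 7.4, with or without inhibitor. Reaction stopped with cold ethanol and extracted with hexane/MTBE (7:1). 6-OH-testosterone expressed as nmol per nmol membrane cholesterol.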"}, "[3]": {"molecular_target": "T2, Cytochrome P450 3A4", "test": "Inhibition of CYP3A4 in human HepG2/C3A cells assessed as testosterone-6-hydroxylase activity", "assay_type": "ADME, cell-based", "outline": "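Confluent HepG2/C3A cultures pre-incubated 4 hr with inhibitor or ethanol control, then given 50 µM testosterone. After 48 hr, medium extracted with ethyl acetate and 6-hydroxytestosterone measured as its trimethylsilyl ether by GC-MS. Percent inhibition reported as means and standard deviation.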"}, "[4]": {"system": "Mus musculus", "test": "Enrichment in delta-tocopherol in FVB/N mouse bile assessed as tripling in delta-tocopherol/alpha-tocopherol ratio at 500 mg/kg in delta-tocopherol rich diet for 10 days", "assay_type": "functional, organism-based", "design": "dose 500 mg/kg"}, "[5]": {"molecular_target": "T1, Cytochrome P450 4F2", "test": "Inhibition of CYP4F2-mediated gamma-tocopherol metabolism in human HepG2/C3A cells at 1 uM preincubated for 6 hrs and continued for 24 hrs", "assay_type": "cell-based", "outline": "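Confluent HepG2/C3A monolayers exposed to 1 µM inhibitor for 6 hr. Then incubated 24 hr in medium with 25 µM γ-tocopherol, inhibitor not replaced. Medium carboxychromanol metabolites measured by GC-MS against d9-α-CEHC internal standard.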"}, "[6]": {"system": "Mus musculus", "test": "Enrichment in delta-tocopherol in FVB/N mouse liver assessed as doubling in delta-tocopherol/alpha-tocopherol ratio at 500 mg/kg in delta-tocopherol rich diet for 10 days", "assay_type": "functional, organism-based", "design": "dose 500 mg/kg"}, "[7]": {"molecular_target": "T3, CYP4F2 (Homo sapiens, UniProt P78329)", "T3 sequence (P78329 whole entry)": "T1 sequence (P78329 whole entry)", "test": "Inhibition of CYP4F2-mediated gamma-tocopherol metabolism in human HepG2/C3A cells at 1.0 uM preincubated for 4 hrs and continued for 48 hrs", "assay_type": "cell-based", "settings": "probe gamma-tocopherol", "outline": "as §1"}, "[8]": {"molecular_target": "T3, CYP4F2", "test": "Inhibition of CYP4F2-mediated gamma-tocopherol metabolism in human HepG2/C3A cells at 20 nM preincubated for 4 hrs and continued for 48 hrs", "assay_type": "cell-based", "settings": "probe gamma-tocopherol", "outline": "as §1"}}, "note": "Activity calls are given as the source filed them. The rule behind the calls is not given here.", "data": [{"compound": "Cc1c(C)c2c(c(C)c1O)CC[C@@](C)(CCCCCCCCCn1cnc3ccccc31)O2", "values": [{"measurement": "Activity", "setting": "[1]", "value": "Not Active"}]}, {"compound": "Cc1c(C)c2c(c(C)c1O)CC[C@@](C)(CCCCCCCCCn1ccnc1)O2", "values": [{"measurement": "inhibition (INH)", "setting": "[2]", "value": 90, "unit": "%"}, {"measurement": "Activity", "setting": "[3]", "value": "Active"}, {"measurement": "Activity", "setting": "[4]", "value": "Active"}, {"measurement": "Activity", "setting": "[5]", "value": "Active"}, {"measurement": "IC50", "setting": "[1]; read-out: ED50 (the source's name)", "value": 1, "unit": "nM"}, {"measurement": "Activity", "setting": "[6]", "value": "Active"}]}, {"compound": "Cc1c(C)c2c(c(C)c1O)CC[C@@](C)(CCCCCCCCCn1nnc3ccccc31)O2", "values": [{"measurement": "Activity", "setting": "[1]", "value": "Not Active"}]}, {"compound": "Cc1c(C)c2c(c(C)c1O)CC[C@@](C)(CCCCCCCCCn1nc3ccccc3n1)O2", "values": [{"measurement": "Activity", "setting": "[1]", "value": "Not Active"}]}, {"compound": "Cc1c(C)c2c(c(C)c1O)CC[C@@](C)(CCCCCCCCCn1ccnn1)O2", "values": [{"measurement": "Activity", "setting": "[3]", "value": "Active"}, {"measurement": "inhibition at 48 h, 1 µM", "setting": "[7]", "value": 36, "unit": "%"}]}, {"compound": "Cc1c(C)c2c(c(C)c1O)CC[C@@](C)(CCCCCCCCCn1cncn1)O2", "values": [{"measurement": "Activity", "setting": "[3]", "value": "Active"}, {"measurement": "inhibition at 48 h, 0.02 µM", "setting": "[8]", "value": 42, "unit": "%"}]}]}
